From PMC7175782 (Bioconjugate chemistry, 2018) come the findings set out here.

The assay relates to TAR RNA. Nature of the assay: Direct binding of ligands to TAR by ESI-MS under nondenaturing conditions. The note with it: 1 μM TAR, 10 μM ligand (1:10), 150 mM ammonium acetate. Further details: species or system HIV-1. An outline of the steps:
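Nondenaturing ESI-MS of HIV-1 TAR RNA (1 μM) mixed with test compound (10 μM, 1:10 molar ratio) in 150 mM ammonium acetate. Species assigned from monoisotopic masses. Free and bound RNA were quantified from relative abundances, expressed as percentages and compared to assess binding.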

Regarding `CC(NC(=O)C(N)CCCN)C(=O)Nc1ccc2c(c1)C(=O)c1ccc(NC(=O)C(C)NC(=O)C(N)CCCN)cc1C2=O.O=C(O)C(F)(F)F.O=C(O)C(F)(F)F.O=C(O)C(F)(F)F.O=C(O)C(F)(F)F` [D-4g, N,N ′-(1,1′-(9,10-Dioxo-9,10-dihydroanthracene-2,6-diyl)-bis(azanediyl)bis(1-oxo-propane-2,1-diyl))bis(2,5-diaminopentanamide)-tetra-trifluoroacetate], the “binding stoichiometry of TAR complexes (ligand:TAR)” value is reported as “up to 3 equiv of ligand”.
In the case of `C[C@H](NC(=O)C(N)CCCCN)C(=O)Nc1ccc2c(c1)C(=O)c1ccc(NC(=O)[C@H](C)NC(=O)C(N)CCCCN)cc1C2=O.O=C(O)C(F)(F)F.O=C(O)C(F)(F)F.O=C(O)C(F)(F)F.O=C(O)C(F)(F)F` (stereo partly drawn) [D-4h, N,N′-(2S,2′S)-1,1′-(9,10-Dioxo-9,10-dihydro-anthracene-2,6-diyl)bis(azanediyl)-bis(1-oxopropane-2,1-diyl)bis(2,6-diaminohexanamide)-tetra-trifluoroacetate], the “binding stoichiometry of TAR complexes (ligand:TAR)” value is recorded as “up to 4 equiv of ligand”.
